ChEMBL document CHEMBL4024799, “Synthesis and Biological Characterization of Aryl Uracil Inhibitors of Hepatitis C Virus NS5B Polymerase: Discovery of ABT-072, a trans-Stilbene Analog with Good Oral Bioavailability” (J Med Chem, 2018)
Values after ≈ are worked out from the molar mass of the structure shown.

What was measured:
Hepatitis C virus [1] = assay: Antiviral activity against HCV genotype 1a H77 infected in human HuH7 cells harboring HCV subgenomic bicistronic replicon after 3 days by luciferase reporter gene assay; format: functional, cell-based, Hepacivirus hominis; conditions: genotype 1a H77, Huh-7, 72 h
Method in brief: (§1)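 Subgenomic genotype 1a (H77) or 1b (Con1) replicons carrying firefly luciferase, transfected into Huh-7 cells. Replication inhibition was read as luciferase level in cell lysate on a luminometer and reported as EC50. Runs were done without human plasma or with 40% human plasma added, to assess inhibitor–protein binding.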

Hepatitis C virus [2] = assay: Antiviral activity against HCV genotype 1b Con1 infected in human HuH7 cells harboring HCV subgenomic bicistronic replicon after 3 days in presence of 40% human plasma by luciferase reporter gene assay; format: functional, cell-based, Hepacivirus hominis; conditions: genotype 1b Con1, Huh-7, 72 h; method in brief: as §1
[3] = Aqueous solubility of the compound at pH 7.2; format: physicochemical; conditions: buffer
Hepatitis C virus [4] = assay: Antiviral activity against HCV genotype 1b Con1 infected in human HuH7 cells harboring HCV subgenomic bicistronic replicon after 3 days by luciferase reporter gene assay; format: functional, cell-based, Hepacivirus hominis; conditions: genotype 1b Con1, Huh-7, 72 h; method in brief: as §1
[5] = Half life in Sprague-Dawley rat at 5 mg/kg, po; format: ADME, organism-based; conditions: in vivo
Method in brief: (§2)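 Sprague-Dawley rats, n = 3 per experiment; solution in DMSO:PEG400 (1:9, v/v) given IV or oral; 5 mg/kg for both routes, and 30 mg/kg oral; plasma t1/2, Vss, clearance, Cmax, AUC and F% determined.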

[6] = Oral bioavailability in Sprague-Dawley rat at 5 mg/kg; format: ADME, organism-based; conditions: in vivo; method in brief: as §2
[7] = AUC in Sprague-Dawley rat at 5 mg/kg, po; format: ADME, organism-based; conditions: in vivo; method in brief: as §2
[8] = Plasma clearance in Sprague-Dawley rat at 5 mg/kg, iv; format: ADME, organism-based; method in brief: as §2
[9] = Stability in rat liver microsomes assessed as parent compound remaining after 30 mins; format: ADME, microsome; conditions: read-out: Stability
Method in brief: (§3)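 Compound incubated 30 min with human or rat liver microsomes; percent of parent compound remaining reported.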

[10] = Stability in human liver microsomes assessed as parent compound remaining after 30 mins; format: ADME, microsome; conditions: read-out: Stability; method in brief: as §3
[11] = Passive permeability of the compound by PAMPA; format: physicochemical; conditions: read-out: permeability
[12] = Inhibition of HCV genotype 1b BK NS5B RNA dependent RNA polymerase assessed as reduction in [3H]UTP incorporation in to RNA preincubated for 15 mins followed by [3H]UTP addition measured after 3 hrs by microbeta scintillation counting method; design: species or system Hepatitis C virus (isolate BK)
Method in brief: (§4)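 NS5B polymerase from genotype 1a (H77) or 1b (BK); formation of RNA product measured as 3H-UTP incorporation by scintillation counting; IC50 calculated with a standard IC50 equation.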

[13] = Inhibition of HCV genotype 1a H77 NS5B RNA dependent RNA polymerase assessed as reduction in [3H]UTP incorporation in to RNA preincubated for 15 mins followed by [3H]UTP addition measured after 3 hrs by microbeta scintillation counting method; design: species or system Hepatitis C virus (isolate H77); method in brief: as §4
Hepatitis C virus [14] = assay: Antiviral activity against HCV genotype 1a H77 infected in human HuH7 cells harboring HCV subgenomic bicistronic replicon after 3 days in presence of 40% human plasma by luciferase reporter gene assay; format: functional, cell-based, Hepacivirus hominis; conditions: genotype 1a H77, Huh-7, 72 h; method in brief: as §1
[15] = Ratio of plasma concentration in Sprague-Dawley rat at 5 mg/kg, po to EC50 for HCV genotype 1b Con1 infected in human HuH7 cells harboring HCV subgenomic bicistronic replicon
Rattus norvegicus = assay: Time at which plasma concentration stays above HCV genotype 1b Con1 replicon EC50 in Sprague-Dawley rat at 5 mg/kg, po
[16] = Plasma concentration in Sprague-Dawley rat at 5 mg/kg, po up to 8 hrs; format: ADME, organism-based; method in brief: as §2
[17] = Cmax in Sprague-Dawley rat at 5 mg/kg, po; format: ADME, organism-based; design: dose 5 mg/kg, route oral; conditions: in vivo; method in brief: as §2

| SMILES | EC50 (Hepatitis C virus [1]) [nM] | EC50 (Hepatitis C virus [2]) [nM] | solubility ([3]; read-out: solubility) [µM] | EC50 (Hepatitis C virus [4]) [nM] | half-life [5] [h] | bioavailability [6] [%] | AUC [7] [ng·h/mL] | clearance [8] [mL/min/kg] | remaining at 0.5 h [9] [%] | remaining at 0.5 h [10] [%] | Papp [11] [×10⁻⁶ cm/s] | IC50 [12] [nM] | IC50 [13] [nM] | solubility [3] [µM] | EC50 (Hepatitis C virus [14]) [nM] | Ratio [15] | Time (Rattus norvegicus) [h] | concentration at 8 h [16] [nM] | Cmax [17] [ng/mL] |
| --- | --- | --- | --- | --- | --- | --- | --- | --- | --- | --- | --- | --- | --- | --- | --- | --- | --- | --- | --- |
| COc1c(/C=C/c2ccc(NS(C)(=O)=O)cc2)cc(-n2cc(F)c(=O)[nH]c2=O)cc1C(C)(C)C | 89 | 59.4 | 15.5 (≈ 7.56 µg/mL) | 9.6 | 3.7 | 52 | 3120 | 14.2 |  |  |  |  |  |  |  |  |  |  |  |
| COc1c(CNc2ccc(NS(C)(=O)=O)cc2)cc(N2CCC(=O)NC2=O)cc1C(C)(C)C |  |  | 90.8 (≈ 43.1 µg/mL) | 522 |  |  |  |  | 58 | 67 | 0.41 | 270 | 80 |  |  |  |  |  |  |
| COc1c(NC(=O)c2ccc(NS(C)(=O)=O)cc2)cc(N2CCC(=O)NC2=O)cc1C(C)(C)C |  | 21 | 32.8 (≈ 16 µg/mL) | 29 |  |  |  |  | > 85 | > 85 | 0.22 | 46 | 8.8 |  |  |  |  |  |  |
| COc1c(C(=O)N(C)c2ccc(NS(C)(=O)=O)cc2)cc(N2CCC(=O)NC2=O)cc1C(C)(C)C |  |  | > 50 | 1550 |  |  |  |  | 83 | 64 | 0.25 | 273 | 140 |  |  |  |  |  |  |
| COc1c(/C=C/c2ccc(NS(C)(=O)=O)c(F)c2)cc(-n2ccc(=O)[nH]c2=O)cc1C(C)(C)C | 13.8 | 5.3 | 15.5 (≈ 7.56 µg/mL) | 2.1 | 3.7 | 76 | 10400 | 6.33 |  |  |  |  |  |  |  |  |  |  |  |
| COc1c(/C=C(\C)c2ccc([N+](=O)[O-])cc2)cc(N2CCC(=O)NC2=O)cc1C(C)(C)C |  | 82.8 | < 2 | 12.4 |  |  |  |  | 36.5 | 18.5 | 0.58 | 16.7 | 4.9 |  |  |  |  |  |  |
| COc1c(/C=C/c2ccc(NS(C)(=O)=O)cc2)cc(N2CCC(=O)NC2=O)cc1C(C)(C)C | 3.1 | 3.1 |  | 1.1 | 2.3 | 18 | 1520 | 10.7 | 33.5 | 48.1 | 0.92 | 0.7 | 0.3 | 10.3 (≈ 4.86 µg/mL) | 50 | >60 | 8 | > 200 | 260 |
| COc1c(COc2ccc(NS(C)(=O)=O)cc2)cc(N2CCC(=O)NC2=O)cc1C(C)(C)C |  | 321 | 3 (≈ 1.43 µg/mL) | 53 |  |  |  |  | 80 | > 85 | 7.47 | 167 | 100 |  |  |  |  |  |  |
| COc1c(CCc2ccc(NS(C)(=O)=O)cc2)cc(N2CCC(=O)NC2=O)cc1C(C)(C)C |  | 91.3 | 18.8 (≈ 8.9 µg/mL) | 39.1 |  |  |  |  | 1.6 | 2.5 | 4.06 | 40.3 | 26.5 |  |  |  |  |  |  |
| COc1c(C(=O)Nc2ccc(NS(C)(=O)=O)cc2)cc(N2CCC(=O)NC2=O)cc1C(C)(C)C |  | 22 | < 1.5 | 19 |  |  | 50 | 25 | > 85 | > 85 | 0.25 | 21.7 | 10.8 |  |  |  |  |  |  |
| COc1c(C2CC2c2ccc(NS(C)(=O)=O)cc2)cc(N2CCC(=O)NC2=O)cc1C(C)(C)C (stereo unspecified) |  | 431 | 18.8 (≈ 9.13 µg/mL) | 56 |  |  |  |  | 32.3 | 26.5 | 2.8 | 514 | 267 |  |  |  |  |  |  |
| COc1c(C#Cc2ccc(NS(C)(=O)=O)cc2)cc(N2CCC(=O)NC2=O)cc1C(C)(C)C |  | 29.8 | 2.3 (≈ 1.08 µg/mL) | 3.9 | 3 | 14 | 350 | 31.7 | 50 | 35.8 | 0.83 | 3 | 1.1 |  |  |  |  |  | 60 |
